# High-throughput results from PubChem.
# This is a sample that favours compounds with a hit; in the whole collection about 1.5% have one here.
# PPC-1+TRAIL kill: compounds killing PPC-1 cancer cells with TRAIL present, primary screen, TRAIL potentiator project, ATPLite luminescence, uHTS; PPC-1 cells + TRAIL, ATPLite viability luminescence; cell killing (% activity), % at 4 µM or 5 µM; 220,000 tested, 0.41% active; AID 1443, 2008;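 active = cell killing above 50% in the first pass at 4 µM, then a duplicate retest at 5 µM averaging 50% or more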;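 also: plate controls were cells with TRAIL plus DMSO for no effect and medium-only wells lacking cells for full effect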
# Platelet DG rel: inhibitors of platelet dense granule secretion, primary screen, cell-based, MLPCN, human platelets; human platelet-rich plasma, SFLLRN dense granule ATP release, luminescence; inhibition, %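 (compounds screened at 7.5 µM in platelet-rich plasma)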; 300,000 tested, 0.22% active;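 active = mean replicate score, as percent of positive control, at or above 50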
# STAT3 inh-1: IL-6 driven STAT3 reporter inhibitors, primary screen, U3A cells, luciferase, luminescence, MLSCN library; IL-6 STAT3-luciferase reporter; host cell line lacks STAT1; inhibition, % at 5.5 µM; 190,000 tested, 0.89% active; AID 862, 2007;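 active = inhibition above the mean inhibition across all screened compounds plus 3 SD, cut at about 44% in these data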;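 also: 0% = DMSO only wells and 100% = 100 µM nifuroxazide control wells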
# STAT1 blocker: STAT1 signaling inhibitors, primary screen, cell-based, HTS, luciferase reporter | NIH 3T3 STAT1-luciferase reporter, IFN-gamma, luminescence | inhibition, % at 5.5 µM | 200,000 tested, 0.35% active | AID 920, 2007;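 active = inhibition above a set limit, the mean inhibition across all tested compounds plus 3 SD, cut at about 34% in these data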;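 also: 0% = IFN-gamma with DMSO and 100% = IFN-gamma with 300 µM nifuroxazide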
# H9c2 TAG inh: inhibitors of triacylglycerol accumulation, primary screen, cell-based, uHTS, fluorescence, H9c2; H9c2 cells, Nile Red lipid (TAG) fluorescence; cells loaded with 200 µM oleic acid; inhibition, % at 12.5 µM; 230,000 tested, 0.66% active; AID 651582, 2012;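 active = pattern-corrected inhibition of lipid staining of at least 50% with the nuclear-stain viability signal not falling by more than 50%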;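 also: 0% = DMSO wells and 100% = triacsin C control wells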
# Lipid droplet: inhibitors of hepatocyte lipid droplet formation, primary screen, imaging, high-throughput imaging, BODIPY stain | AML12 mouse hepatocytes, oleate lipid droplets | inhibition, % at 6.5 µM | 240,000 tested, 0.4% active;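 active = lipid droplet intensity inhibited by at least 50%, with more than 500 cells counted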
#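 Material – mouse AML12 hepatocyte cell line, fixed after treatment · Compound dosing – one dose, 6.5 µM compound · Times – compound with oleate, overnight · Measured by – Image-based BODIPY and DAPI two-channel analysis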
# STAT3 inh-2: STAT3 reporter inhibitors, retest of hits, confirmation, U3A cells, luciferase, luminescence; shares compounds with STAT3 inh-1; IL-6 STAT3 luciferase reporter; cell line lacks STAT1; inhibition, % at 5.7 µM; 1,200 tested, 45% active; AID 1265, 2008;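 active = inhibition above the hit cutoff computed for the primary STAT3 screen, cut at about 44% in these data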;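 also: 0% = IL-6 plus DMSO and 100% = IL-6 plus nifuroxazide control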
# NFkB inh STAT3ct: NF-kB reporter inhibitors in human cells, confirmation, counter-screen for STAT3 inhibitor project, cell-based, HEK293T, luciferase, TNF-alpha stimulus; shares compounds with STAT3 inh-1; TNF-alpha induced; inhibition, % at 5.7 µM; 1,200 tested, 36% active;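 active = inhibition above the mean of solvent-only control wells plus 3 SD, cutoff set per campaign, cut at about 13% in these data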;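 also: 0% = TNF-alpha with DMSO and 100% = TNF-alpha with MG high control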
# STAT1 inh 2: STAT1 reporter inhibitors, IFN-gamma induced, confirmation, counter-screen for STAT3 inhibitor project, cell-based, NIH 3T3, luciferase luminescence; 1,200 tested, 27% active; inhibition, % at 5.7 µM; AID 1317, 2008; NIH 3T3 STAT1-luciferase reporter; shares compounds with STAT3 inh-1;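 active = inhibition above the mean plus 3 SD of solvent-only control wells, limit set per screening run, cut at about 16% in these data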;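 also: 0% = DMSO with IFN-gamma and 100% = nifuroxazide control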
# The depositor's hits bear a star; / = no result shown.
SMILES,PPC-1+TRAIL kill,Platelet DG rel,STAT3 inh-1,STAT1 blocker,H9c2 TAG inh,Lipid droplet,STAT3 inh-2,NFkB inh STAT3ct,STAT1 inh 2
O=C(CC(Nc1ccccc1Cl)C(=O)O)c1ccccc1 (stereo unspecified),5,-4,62*,-31,5,-17,16,-41,-131
Cc1ccc(-c2cc3nc4c(c(=O)n3[nH]2)CCCC4)cc1,/,10,44*,-81,5,/,4,-31,-148
CC(C)(C)c1ccc(C(=O)N2CCCCCC2=O)cc1,4,/,45*,19,-13,-8,64*,35*,30*
CCOc1ccc(CCNC(=O)c2nccnc2C(=O)O)cc1OCC,/,-2,/,/,/,4,/,/,/
O=[N+]([O-])c1ccc(Nc2nc(N/N=C/c3cccc(F)c3)nc(N3CCCC3)n2)cc1,2,-20,10,-5,/,30,/,/,/
O=C(/C=C/c1cccc(F)c1)c1ccc(N2CCOCC2)cc1,5,2,/,/,4,2,/,/,/
Cc1csc(N=Nc2ccc(N(C)C)cc2)[n+]1[O-],/,/,/,/,21,/,/,/,/
Cc1cc(=O)n2c3c(c4c(cc13)c(CN(C)C)cc(=O)n4C)OC2,/,/,/,/,28,/,/,/,/
Cc1nc2sccn2c1-c1csc(NCc2ccccc2)n1,6,-4,66*,11,/,/,51*,9,12
COc1ccc(Nc2nc(-c3ccccc3)nc3ccccc23)cc1,/,-6,/,/,/,6,/,/,/
CCC1=C(Nc2ccccc2)COC1=O,/,/,/,/,9,/,/,/,/
Cc1ccc(NC(=O)c2sc3ccccc3c2Cl)nc1,40,-35,49*,-31,/,/,0,0,-72
Cc1cc(C(=O)CSc2nc3ccccc3c(=O)n2C)c(C)n1Cc1ccc2c(c1)OCO2,-4,-2,58*,21,-65,/,76*,28*,25*
O=C(Nc1ccccn1)c1onc2c1CCCC2,67*,28,69*,-3,/,2,53*,16*,-12
COc1cccc2cc(-c3nnc(-c4ccccc4)o3)c(=O)oc12,/,13,46*,-22,/,-4,31,3,-67
CC(=O)c1cccc(NC(=O)CN(Cc2ccccc2)S(C)(=O)=O)c1,20,-2,9,2,/,-8,/,/,/
COc1ccccc1C(O)c1ncc(-c2cccc(C(F)(F)F)c2)[nH]1 (stereo unspecified),/,/,/,/,-11,/,/,/,/
COc1cc(C)c(Cl)cc1S(=O)(=O)NCc1ccncc1,14,-2,70*,21,/,0,66*,19*,21*
O=C1C(c2ccncc2)=C(O)c2ccccc21,25,25,27,-1,7,0,/,/,/
C=CCNc1nc2c(c(=O)n(C)c(=O)n2C)n1CCCCCC,18,-10,54*,28,-80,-50,64*,15*,30*
C1=C(CCNc2ncnc3c2[nH]c2ccccc23)CCCC1,15,/,83*,29,/,-44,78*,41*,32*
CC(=O)c1c(C)[nH]c(C(=O)CSc2nc3ccccc3n2C)c1C,-7,8,50*,13,-48,/,42,-1,8
C[C@@H]1CN([C@H](C)CO)C(=O)CCCn2nncc2CO[C@H]1CN(C)Cc1cccnc1,/,/,/,/,-14,/,/,/,/
COc1cc(C#Cc2c(-c3cncn3C)n(C)c3ccc(Br)cc23)cc(OC)c1,/,/,/,/,48,/,/,/,/
COc1ccc2c(c1)-c1c(ssc1=S)C(C)(C)N2C(=O)CSC1=NCCS1,14,0,0,8,-10,-5,/,/,/
SMILES,PPC-1+TRAIL kill,Platelet DG rel,STAT3 inh-1,STAT1 blocker,H9c2 TAG inh,Lipid droplet,STAT3 inh-2,NFkB inh STAT3ct,STAT1 inh 2
O=C(Nc1ccccc1)c1ccc(CN2CCc3ccccc3C2)cc1,/,-4,52*,-11,-3,11,64*,8,-3
Clc1ccc(-c2nnc(NC3=NCCCCC3)o2)cc1,48,22,80*,26,-3,/,48*,19*,-48
CN(Cc1ccccc1)C(=O)c1ccc(Nc2nc(C(N)Cc3ccc(C(F)(F)F)cc3)cs2)nc1 (stereo unspecified),/,/,/,/,11,/,/,/,/
Cn1c(=O)c2cc(NC(=O)Cc3cccnc3)ccc2n1-c1ccc2ccccc2c1,/,/,/,/,7,/,/,/,/
CC(N)=Nc1ccc([N+](=O)[O-])cc1,4,6,0,-5,-6,11,/,/,/
CN(C)S(=O)(=O)c1ccc(C(=O)Nc2nnc(SCC(=O)N3CCOCC3)s2)cc1,/,/,/,/,30,/,/,/,/
CCOC(=O)c1ccc(NC(=O)c2cccc(S(=O)(=O)N3CCOCC3)c2)cc1,3,-3,58*,9,11,/,37,3,-4
C=CCN=C1NN=C(c2cc(C)n(CC=C)c2C)CS1,3,13,74*,25,-6,-24,50*,26*,2
COCCNC(=O)C1(C)CCCN(Cc2ccc(Cl)nc2)C1 (stereo unspecified),/,/,/,/,-25,/,/,/,/
CC(C)(C)OC(=O)N(CCc1ccccc1)Cc1ccccc1OCc1ccc(NC(=O)C2CCCC2)cc1,/,/,/,/,17,/,/,/,/
Cc1ccc(C)c(OCC(=O)Nc2ccccc2C(=O)NC2CC2)c1,/,0,/,/,16,0,/,/,/
Cc1cccc(OCc2nnc(SC(C)C(=O)Nc3ccc(N4CCOCC4)cc3)o2)c1 (stereo unspecified),/,/,/,/,-5,/,/,/,/
CSCCC(NC(=O)c1ccco1)C(=O)N1CCN(C(c2ccccc2)c2ccccc2)CC1 (stereo unspecified),/,/,/,/,-13,/,/,/,/
OC(c1cccnc1)c1nc(-c2ccc3c(c2)OCO3)cs1 (stereo unspecified),/,/,/,/,-5,/,/,/,/
Cc1ccnc(Nc2nc3ccccc3o2)n1,46,33,43*,13,12,4,17,-18,-60
CCN(C1CCCCC1)S(=O)(=O)c1ccc(S(=O)(=O)NCc2ccncc2)cc1,20,4,62*,21,/,/,43,15*,25*
